Reference: ChEMBL document CHEMBL1140098, “Dipeptide boronic acid inhibitors of dipeptidyl peptidase IV: determinants of potency and in vivo efficacy and safety” (J Med Chem, 2008)

Experiments:
Mus musculus = experiment: Reduction of glucose level in po dosed C57BL/6 mouse by oral glucose tolerance test; type: functional, organism-based
Outline: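 Male C57BL/6 mice, 7-8 per group, fasted 20 h, given vehicle or inhibitor by oral gavage at various doses. Oral glucose challenge (5 g/kg) 60 min later. Blood glucose read at 5 time points over 120 min.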

Rattus norvegicus [1] = experiment: Inhibition of DPP4 in po dosed Sprague-Dawley rat plasma after 24 hrs; type: functional, organism-based
Outline: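 Sprague-Dawley rats, 4-6 per inhibitor, single oral gavage dose across a dose range. Plasma DPP-IV activity sampled 6 times over 24 h post-dose. Percent change derived by comparing each treated sample's plasma activity with its own predose activity.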

Rattus norvegicus [2] = experiment: Toxicity in po dosed Sprague-Dawley rat assessed as maximum tolerated dose relative to Val-boroPro; type: organism-based; settings: in vivo
[3] = Toxicity in po dosed Sprague-Dawley rat assessed as maximum tolerated dose; type: organism-based; settings: in vivo
Outline: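 Sprague-Dawley rats given escalating single doses; animals observed for adverse signs; lethargic or dead animals necropsied; maximum tolerated dose taken as the highest dose without adverse effects.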

[4] = Therapeutic index, ratio of MTD to drug level causing maximal reduction of glucose AUC in po dosed Sprague-Dawley rat; settings: in vivo
Dipeptidyl peptidase 4 = Dipeptidyl peptidase 4 (Homo sapiens, UniProt P27487); experiment: Inhibition of human placental DPP4
Sequence of Dipeptidyl peptidase 4 (P27487 whole entry): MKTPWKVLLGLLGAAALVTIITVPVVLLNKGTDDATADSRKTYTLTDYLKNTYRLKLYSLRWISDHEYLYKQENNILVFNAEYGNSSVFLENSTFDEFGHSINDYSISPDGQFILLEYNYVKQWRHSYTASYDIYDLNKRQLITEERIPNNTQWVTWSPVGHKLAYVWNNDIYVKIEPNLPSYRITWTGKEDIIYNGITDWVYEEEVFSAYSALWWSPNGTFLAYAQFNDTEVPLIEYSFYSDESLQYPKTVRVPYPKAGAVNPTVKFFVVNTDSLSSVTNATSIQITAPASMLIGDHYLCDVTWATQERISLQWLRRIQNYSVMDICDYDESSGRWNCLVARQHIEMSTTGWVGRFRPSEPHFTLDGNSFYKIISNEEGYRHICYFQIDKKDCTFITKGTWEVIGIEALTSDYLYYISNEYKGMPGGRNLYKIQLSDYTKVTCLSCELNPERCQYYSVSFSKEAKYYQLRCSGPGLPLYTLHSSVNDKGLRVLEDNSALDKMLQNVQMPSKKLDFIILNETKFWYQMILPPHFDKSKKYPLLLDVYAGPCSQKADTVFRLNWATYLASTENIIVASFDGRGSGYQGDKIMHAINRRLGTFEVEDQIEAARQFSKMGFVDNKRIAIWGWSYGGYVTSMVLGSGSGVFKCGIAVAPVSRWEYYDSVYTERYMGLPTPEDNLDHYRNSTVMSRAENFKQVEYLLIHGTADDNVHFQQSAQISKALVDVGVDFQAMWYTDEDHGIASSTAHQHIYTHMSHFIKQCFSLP

Rattus norvegicus [5] = experiment: Inhibition of DPP4 in Sprague-Dawley rat plasma at 6 mg/kg, po after 4 hrs; settings: read-out: INH

Row | SMILES | Activity (Mus musculus) | Activity (Rattus norvegicus [1]) | Activity (Rattus norvegicus [2]) | MTD [3] | selectivity ratio [4] | Ki (Dipeptidyl peptidase 4) | inhibition in vivo at 6 mg/kg (Rattus norvegicus [5])
1 | C[C@H](N)C(=O)N1CCC[C@H]1B(O)O | Dose-dependent effect | Dose-dependent effect | 200 | – | – | – | –
2 | CC[C@@H](C)[C@H](N)C(=O)N1CCSC1 | – | – | < 12000 | < 300 mg/kg | < 15 | – | –
3 | N[C@@H](CCC(=O)O)C(=O)N1CCC[C@H]1B(O)O | – | – | – | – | – | 1.8 nM | –
4 | C[C@H](NC(=O)[C@@H](N)CCC(=O)O)B(O)O | Dose-dependent effect | Dose-dependent effect | 20000 | > 500 mg/kg | – | – | 80%
5 | CC(=O)N[C@H](C(=O)N1CCC[C@H]1B(O)O)C(C)C | – | – | – | – | – | 3300 nM | –
6 | NCC(=O)N1CCC[C@H]1B(O)O | – | – | – | – | – | 0.4 nM | –
7 | CC(C)[C@H](N)C(=O)N1CCC[C@H]1B(O)O [TALABOSTAT] | Dose-dependent effect | Dose-dependent effect | 1 | – | – | – | –
8 | CC[C@H](C)[C@H](N)C(=O)N1CCSC1 | – | – | > 28000 | > 700 mg/kg | > 35 | – | –
